Measurements from different studies.
Effect on: cell growth or viability

S=C([S][Au-][P+](CCCCCC[P+]([Au-][S]C(=S)n1cccn1)(c1ccccc1)c1ccccc1)(c1ccccc1)c1ccccc1)n1cccn1
GI50 (TK-10): 11 µM

COc1cc(Nc2nccc(-c3cnn4nc(OC)ccc34)n2)cc(C(F)(F)F)c1
IC50 (LoVo; ATP luminescence): 0.16 µM

COc1ccc(-c2ccc(-c3ccc(C(=N)N)nc3)s2)cc1Cl
GI50 (TK-10): 1.9 µM

COc1cccc(Oc2ccccc2NC(=O)CNC(=O)c2cccc3ccccc23)c1
GI50 (TK-10; SRB; 48 h): 1.58 µM

C/C=C/C[C@H](C)[C@@H](OC)[C@@H](C)[C@H](O)C[C@H]1OC(=O)C=C[C@H]1CC
GI50 (A2780; MTT; 48 h): 0.041 µM

Cc1ccc2c(c1)C(=NNc1nc3ccccc3n(C)c1=O)C(=O)N2
inhibition (HT-29; 30 µM): 47.6%

C=CC(=O)N1CCC[C@@H](n2nc(-c3ccc(Oc4ccccc4)cc3)c3c(N)ncnc32)C1
GI50 (U2932; 48 h): 5 µM

CCN(CC)CCNC(=O)c1c(C)[nH]c(/C=C2\C(=O)Nc3ccc(F)cc32)c1C
inhibition (HT-29; 30 µM): 59.5%

Cc1c(NC(=O)c2ccc(C(C)(C)C)cc2)cccc1-c1cn(C)c(=O)c(Nc2ccc(C(=O)N3CCOCC3)cc2)n1
GI50 (U2932; 48 h): > 10 µM

COc1ccc(-c2ccc(-c3ccc(C(=N)N)nc3)s2)cc1
GI50 (TK-10): 1.89 µM

Cn1c(=O)c(NN=C2C(=O)Nc3ccccc32)nc2ccccc21
inhibition (HT-29; 30 µM): 73%

COc1cc(/C=N/n2c(C)nc3ccc(Br)cc3c2=O)ccc1OCc1ccc(Cl)cc1
viability (LoVo; LDH; 200 µg/mL; 24 h): 80%

CC(C)c1cc(C(=O)N2Cc3ccccc3C2)c(O)c2c1C=CC2
IC50 (UMUC3; ATP luminescence; 72 h): 59.4 µM

Cc1nc2ccc(Br)cc2c(=O)n1/N=C/c1ccc(C(=O)O)cc1
viability (LoVo; LDH; 200 µg/mL; 24 h): 61.9%

COc1cc([C@@H]2c3cc4c(cc3[C@@H](O[C@@H]3O[C@@H]5CO[C@@H](C)O[C@H]5[C@H](O)[C@H]3O)[C@H]3COC(=O)[C@H]23)OCO4)cc(OC)c1O
IC50 (Caco-2; MTS; 72 h): 14 µM

Cc1nc2ccc(Cl)cc2c(=O)n1NC(=O)CCl
viability (LoVo; LDH; 200 µg/mL; 24 h): 89.5%

COc1ccc2c(c1)C(=NNc1ncnc3cc(OC)c(OC)cc13)C(=O)N2
inhibition (HT-29; 10 µM): 20.9%

CC(C)c1cc(C(=O)N2Cc3ccccc3C2)c(O)c2c1CCC2=O
IC50 (UMUC3; ATP luminescence; 72 h): > 100 µM
